In publication PMC10427982 (eBioMedicine, 2023):
Marks after values point to notes of the source that are not given here.

Columns and labels:
[1] = after remdesivir 30 mg/kg i.v.; cited from earlier work
[2] = test system: human airway epithelial cells (HAE); details: cited from earlier work
[3] = animal models; cited from earlier work
human ENT1 = details: cited from earlier work
[4] = single and multiple doses; cited from earlier work
[5] = lactating rats administered molnupiravir; cited from earlier work
[6] = Multisite microdialysis pharmacokinetics after molnupiravir; type: in vivo, rat
Outline: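 Pregnant Sprague–Dawley rats at gestation day 16 (300 ± 50 g), fasted 12 h and anaesthetised with urethane 1 g/kg i.p. Test compound in normal saline given alone via femoral vein catheter. Unbound drug and metabolite sampled by microdialysis in jugular vein, fetus, placenta and amniotic fluid, perfused with citrate-dextrose solution. Dialysates every 20 min over 6 h, UHPLC-MS/MS. Ratios taken as AUC quotients ×100%. n = 6, mean ± SEM.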

[7] = Multisite microdialysis pharmacokinetics after molnupiravir; type: in vivo, rat; remark: listed apart in the source
Outline: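 Pregnant Sprague–Dawley rats (gestation day 16, 300 ± 50 g), fasted 12 h, under urethane anaesthesia (1 g/kg i.p.). Test compound in normal saline, with the ENT inhibitor in 10% DMSO/90% PEG-400, given together via the femoral vein. Microdialysis probes sit in the jugular vein, fetus, placenta and amniotic fluid, perfused with ACD solution. Dialysates are collected every 20 min for 6 h and assayed by UHPLC-MS/MS. n = 6, mean ± SEM.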

human ENT2 = details: cited from earlier work
[8] = cited from earlier work
[9] = amniotic fluid, molnupiravir 100 mg/kg i.v. alone
[10] = blood, molnupiravir 100 mg/kg i.v. alone
[11] = fetus, molnupiravir 100 mg/kg i.v. alone
[12] = placenta, molnupiravir 100 mg/kg i.v. alone
[13] = amniotic fluid, + NBMPR 10 mg/kg i.v.
[14] = placenta, + NBMPR 10 mg/kg i.v.
[15] = female, Sprague-Dawley, rat, amniotic fluid dialysate, iv, 100 mg/kg
[16] = female, Sprague-Dawley, rat, blood dialysate, iv, 100 mg/kg
[17] = female, Sprague-Dawley, rat, fetus dialysate, iv, 100 mg/kg
[18] = female, Sprague-Dawley, rat, placenta dialysate, iv, 100 mg/kg
[19] = female, Sprague-Dawley, rat, amniotic fluid, iv, 100 mg/kg, with NBMPR (ENT inhibitor) 10 mg/kg i.v., co-administered
[20] = female, Sprague-Dawley, rat, blood, iv, 100 mg/kg, with NBMPR (ENT inhibitor) 10 mg/kg i.v., co-administered
[21] = female, Sprague-Dawley, rat, fetus, iv, 100 mg/kg, with NBMPR (ENT inhibitor) 10 mg/kg i.v., co-administered
[22] = female, Sprague-Dawley, rat, placenta, iv, 100 mg/kg, with NBMPR (ENT inhibitor) 10 mg/kg i.v., co-administered

N#C[C@@]1(c2ccc3c(N)ncnn23)O[C@H](CO)[C@@H](O)[C@H]1O [GS-441524]
Transfer ratio from mother to amniotic fluid [1]: 0.71 ± 0.19
Transfer ratio from mother to fetus [1]: 0.51 ± 0.18
Transfer ratio from mother to placenta [1]: 0.35 ± 0.09
EC50 [2]: 0.18 µM

O=c1nc(NO)ccn1[C@@H]1O[C@H](CO)[C@@H](O)[C@H]1O [NHC, β-D-N4-hydroxycytidine]
Bioavailability [3]: poor bioavailability
Interaction with transporter (human ENT1): interacts
Median Tmax in plasma [4]: 1 h
Detection in plasma of nursing pups [5]: can be detected
Concentration in dialysate sample (representative chromatogram) ([6]; amniotic fluid dialysate, 60 min after administration): 10.05 ng/mL
AUCtissue/AUCblood (biodistribution ratio) [6, 9]: 0.19 ± 0.03
Cmax [6, 9]: 4.78 ± 0.83 ^b μg/mL
MRT [6, 9]: 2.82 ± 0.13 h
Tmax [6, 9]: 150 ± 33 min
t1/2 [6, 9]: 148 ± 52 ^b min
Concentration in dialysate sample (representative chromatogram) ([6]; blood dialysate, 140 min after molnupiravir 100 mg/kg i.v.): 960 ng/mL
Cmax [6, 10]: 116500 ± 3870 ng/mL
MRT [6, 10]: 0.95 ± 0.1 h
Tmax [6, 10]: 40 min
t1/2 [6, 10]: 45 ± 5 min
Time post-administration until which detected ([6]; dialysates of all organs): 360 min
Concentration in dialysate sample (representative chromatogram) ([6]; fetus dialysate, collected at 140 min): 185 ng/mL
AUCtissue/AUCblood (biodistribution ratio) [6, 11]: 0.29 ± 0.11
Cmax [6, 11]: 7.20 ± 2.10 ^b μg/mL
MRT [6, 11]: 2.62 ± 0.167 h
Tmax [6, 11]: 123 ± 11 ^b min
t1/2 [6, 11]: 492 ± 305 ^b min
Concentration in dialysate sample (representative chromatogram) ([6]; placenta dialysate, 80 min after administration): 126.2 ng/mL
AUCtissue/AUCblood (biodistribution ratio) [6, 12]: 0.09 ± 0.01
Cmax [6, 12]: 2.98 ± 0.42 ^b μg/mL
MRT [6, 12]: 2.6 ± 0.167 h
Tmax [6, 12]: 90 ± 16 min
t1/2 [6, 12]: 138 ± 18 ^b min
Transfer ratio across the blood-placenta barrier ([6]; range over fetus, placenta, amniotic fluid): 9–29%
AUCtissue/AUCblood (biodistribution ratio) [7, 13]: 0.19 ± 0.05
Cmax [7, 13]: 4.21 ± 0.44 ^d μg/mL
MRT [7, 13]: 4.9 ± 1.28 h
Tmax [7, 13]: 100 ± 14 ^d min
t1/2 [7, 13]: 181 ± 56 ^d min
Cmax ([7]; blood, + NBMPR 10 mg/kg i.v.): 97260 ± 24950 ng/mL
MRT ([7]; blood, + NBMPR 10 mg/kg i.v.): 0.933 ± 0.1 h
t1/2 ([7]; blood, + NBMPR 10 mg/kg i.v.): 66 ± 3 min
AUCtissue/AUCblood (biodistribution ratio) ([7]; fetus, + NBMPR 10 mg/kg i.v.): 0.27 ± 0.07
Cmax ([7]; fetus, + NBMPR 10 mg/kg i.v.): 4.69 ± 1.92 ^d μg/mL
MRT ([7]; fetus, + NBMPR 10 mg/kg i.v.): 12.7 ± 4.25 h
Tmax ([7]; fetus, + NBMPR 10 mg/kg i.v.): 93 ± 16 ^d min
t1/2 ([7]; fetus, + NBMPR 10 mg/kg i.v.): 507 ± 178 ^d min
AUCtissue/AUCblood (biodistribution ratio) [7, 14]: 0.14 ± 0.06
Cmax [7, 14]: 2.95 ± 0.97 ^d μg/mL
MRT [7, 14]: 4.18 ± 1.08 h
Tmax [7, 14]: 106 ± 12 ^d min
t1/2 [7, 14]: 157 ± 56 ^d min
Interaction with transporter (human ENT2): interacts

CC(C)C(=O)OC[C@H]1O[C@@H](n2ccc(NO)nc2=O)[C@H](O)[C@@H]1O [Molnupiravir]
Fetal finding at lower dose ([8]; 500 mg/kg): decreased fetal body weight
Fetal finding at high dose ([8]; 1000 mg/kg): internal and skeletal malformations of the fetus
NOAEL for maternal and developmental toxicity [8]: 250 mg/kg
Finding at doses eight times the normal dose / expected exposure ([8]; pregnant rat model): developmental toxicity
Increase of the bioavailability of NHC [3]: more than 90%
Time up to which detected ([6]; blood, molnupiravir 100 mg/kg i.v.): up to 200 min
CL [6, 10]: 21.89 ± 2.99 mL/min/kg
Time for the maximum concentration in the conceptus ([6]; conceptus, molnupiravir 100 mg/kg i.v.): approximately 40 min
Kp ([6]; female, Sprague-Dawley, rat, amniotic fluid (relative to blood), iv, 100 mg/kg): 0.05 ± 0.01
concentration at 60 min ([6]; female, Sprague-Dawley, rat, amniotic fluid dialysate, intravenous, 100 mg/kg): 1.48 ng/mL
AUC(0-inf) [6, 15]: 4660 ng·h/mL
Cmax [6, 15]: 2110 ± 380 ng/mL
half-life [6, 15]: 13.8 ± 2.88 h
MRT ([6]; female, Sprague-Dawley, rat, amniotic fluid, iv, 100 mg/kg): 1.73 h
concentration at 140 min ([6]; female, Sprague-Dawley, rat, blood dialysate, intravenous, 100 mg/kg): 18.2 ng/mL
AUC(0-inf) [6, 16]: 61600 ng·h/mL
Cmax [6, 16]: 219000 ± 42300 ng/mL
half-life [6, 16]: 0.183 ± 0.0333 h
MRT ([6]; female, Sprague-Dawley, rat, blood, iv, 100 mg/kg): 0.267 h
Kp ([6]; female, Sprague-Dawley, rat, fetus (relative to blood), iv, 100 mg/kg): 0.03 ± 0.01
concentration at 140 min ([6]; female, Sprague-Dawley, rat, fetus dialysate, intravenous, 100 mg/kg): 3.02 ng/mL
AUC(0-inf) [6, 17]: 3310 ng·h/mL
Cmax [6, 17]: 3540 ± 1320 ng/mL
half-life [6, 17]: 0.483 ± 0.0833 h
MRT ([6]; female, Sprague-Dawley, rat, fetus, iv, 100 mg/kg): 0.7 h
Kp ([6]; female, Sprague-Dawley, rat, placenta (relative to blood), iv, 100 mg/kg): 0.02 ± 0.009
concentration at 80 min ([6]; female, Sprague-Dawley, rat, placenta dialysate, intravenous, 100 mg/kg): 15.1 ng/mL
AUC(0-inf) [6, 18]: 2420 ng·h/mL
Cmax [6, 18]: 2560 ± 730 ng/mL
half-life [6, 18]: 1 ± 0.417 h
MRT ([6]; female, Sprague-Dawley, rat, placenta, iv, 100 mg/kg): 1.17 h
Time within which metabolized to NHC ([6]; molnupiravir 100 mg/kg i.v.): ≤ 20 min
AUC(0-inf) [7, 19]: 2770 ng·h/mL
Cmax [7, 19]: 2140 ± 640 ng/mL
MRT [7, 19]: 1.47 h
half-life [7, 19]: 3.12 ± 0.833 h
AUC(0-inf) [7, 20]: 49600 ng·h/mL
Cmax [7, 20]: 261000 ± 111000 ng/mL
MRT [7, 20]: 0.283 h
clearance [7, 20]: 59.2 ± 22.6 mL/min/kg
half-life [7, 20]: 0.2 ± 0.0167 h
AUC(0-inf) [7, 21]: 1650 ng·h/mL
Cmax [7, 21]: 2410 ± 180 ng/mL
MRT [7, 21]: 0.833 h
half-life [7, 21]: 0.433 ± 0.1 h
AUC(0-inf) [7, 22]: 1880 ng·h/mL
Cmax [7, 22]: 1020 ± 190 ng/mL
half-life [7, 22]: 3 ± 1.42 h
MRT [7, 14]: 3.95 ± 1.48 h
